Source: PubChem (several laboratories)
The list is not random: actives were taken first. Their share in the collection is about 5.7%.
SKKanGAS inh = S. pyogenes SKKanGAS growth inhibitors in kanamycin, primary screen, streptokinase expression inhibitor project, SKKanGAS strain, BacTiter-Glo luminescence | inhibition, % at 7.5 µM | 6 h | actives 1.3% (n = 300,000);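 active = mean replicate score, as percent of positive control median, at least 50; inconclusive = mean below 50 but one replicate at or above 50; inactive = mean and every replicate below 50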;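 also: strain carries kanamycin resistance gene driven by streptokinase promoter and grows in 40 µg/ml kanamycin; loss of luminescence reflects streptokinase promoter inhibition or plain growth inhibition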
Calb FLC = C. albicans growth inhibition with fluconazole, primary screen, CaCi-2 strain, Alamar Blue fluorescence | growth inhibition, % (test concentration not listed) | C. albicans CaCi-2 (fluconazole-resistant clinical isolate) + fluconazole, 48 h | actives 0.57% (n = 300,000);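 active = growth inhibition above about 58% in most replicates, limit read from the data, passing the limit was not always enough; inconclusive = exactly half the replicates above a set limit; inactive = most replicates below a set limit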;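 also: all wells also contain fluconazole at 8 µg/ml as a sub-toxic cotreatment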
Mdm2 MdmX PPI = inhibitors of human Mdm2-MdmX association, primary screen, cell-based, luminescence, split luciferase, SaOS-2, uHTS; Protein Mdm4 (Homo sapiens) + E3 ubiquitin-protein ligase Mdm2 (Homo sapiens), …; SaOS-2 split-luciferase Mdm2/MdmX complementation; inhibition, % at 8 µM; actives 3% (n = 330,000); AID 485346, 2010;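 active = inhibition of at least 50% at 8 µM in the primary screen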
Target sequence (O15151 whole entry, looked up): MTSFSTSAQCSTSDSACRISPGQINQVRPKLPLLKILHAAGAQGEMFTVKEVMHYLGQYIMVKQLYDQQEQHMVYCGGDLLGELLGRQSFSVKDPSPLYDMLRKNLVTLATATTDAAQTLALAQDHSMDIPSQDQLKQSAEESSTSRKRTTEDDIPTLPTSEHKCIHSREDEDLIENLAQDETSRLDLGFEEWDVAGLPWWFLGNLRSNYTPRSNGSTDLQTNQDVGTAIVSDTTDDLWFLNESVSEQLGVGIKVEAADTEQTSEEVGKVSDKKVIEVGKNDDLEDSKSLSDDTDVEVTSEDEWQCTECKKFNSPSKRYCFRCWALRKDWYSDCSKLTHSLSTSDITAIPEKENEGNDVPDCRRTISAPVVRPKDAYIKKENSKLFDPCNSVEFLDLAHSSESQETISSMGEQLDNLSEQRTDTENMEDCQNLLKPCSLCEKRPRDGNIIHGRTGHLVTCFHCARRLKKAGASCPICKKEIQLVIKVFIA
Target sequence (Q00987 whole entry, looked up): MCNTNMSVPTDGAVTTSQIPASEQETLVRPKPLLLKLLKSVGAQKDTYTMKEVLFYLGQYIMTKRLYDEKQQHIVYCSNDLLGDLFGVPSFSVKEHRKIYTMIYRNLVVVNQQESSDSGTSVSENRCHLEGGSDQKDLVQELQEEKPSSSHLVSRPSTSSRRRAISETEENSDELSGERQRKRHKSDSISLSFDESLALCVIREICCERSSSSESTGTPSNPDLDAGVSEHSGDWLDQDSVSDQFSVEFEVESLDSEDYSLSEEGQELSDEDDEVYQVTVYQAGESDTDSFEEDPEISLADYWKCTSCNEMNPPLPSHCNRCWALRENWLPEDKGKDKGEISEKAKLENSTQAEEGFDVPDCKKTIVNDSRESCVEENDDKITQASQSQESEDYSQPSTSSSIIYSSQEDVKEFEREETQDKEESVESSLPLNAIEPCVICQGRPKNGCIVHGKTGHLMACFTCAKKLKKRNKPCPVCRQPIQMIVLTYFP
CSC inhib = cancer stem cell viability inhibitors, primary screen, luminescence; cancer stem cell-like cells viability; inhibition, % at 7.5 µM; actives 1.1% (n = 300,000); AID 2717, 2010; in the data active = inhibition above about 75%; inconclusive = no clear call, values can overlap the other calls; tested in HMLE shEcad cells
Beta apoptosis = inhibitors of cytokine-induced beta cell apoptosis, primary screen, luminescence; INS-1E cytokine-induced death, ATP luminescence, 48 h; percent of positive-control rescue, neutral wells zero; protection from apoptosis, % (no concentration beside the values); actives 0.8% (n = 300,000);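 active = Every replicate reaches about 75%, or at least half do and their mean reaches it too, limit read from the data; inconclusive = At least half of replicates reach the limit but their mean does not; inactive = Under half of replicates reach the limit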;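 also: higher means more ATP so stronger rescue from cytokine killing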
T cruzi repl = inhibitors of intracellular T. cruzi growth, primary screen, luminescence, NIH3T3 host cells | actives 1.4% (n = 300,000) | T. cruzi beta-gal in NIH3T3, 90 h | inhibition, % (test concentration not listed);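 active = mean inhibition across valid replicates above about 55%, limit read from the data; inconclusive = mean below that limit but half or more replicates reach it; inactive = mean below it, under half of replicates reach it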;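 also: signal also drops with host cell toxicity which is not excluded here; higher percent means less beta-gal luminescence so fewer parasites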
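System – NIH/3T3 host cells with β-galactosidase reporter T. cruzi · Doses – single 50 nL compound addition per well in DMSO · Reagent – 5000 T. cruzi trypomastigotes/well · Medium – Low-serum DMEM with 2% FBS · Timing – ≥90 h infection period, 3 h prior cell attachment · Evaluation – parasite load inhibition, % · Technique – GalScreen luminescence, 60 min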
Numbers stand for hits; . = inactive; ? = inconclusive; / = no result shown.

SMILES | SKKanGAS inh | Calb FLC | Mdm2 MdmX PPI | CSC inhib | Beta apoptosis | T cruzi repl
CN(C)C(=O)c1cc(C(=O)Cc2ccccc2)c[nH]1 | . | . | . | . | . | .
N#Cc1ccc(NC(=O)Cn2cnc([N+](=O)[O-])c2)cc1 | . | . | . | . | . | .
CCOC(=O)c1ccc(NC(=O)c2sc3nc4n(c(=O)c3c2C)CCC4)cc1 | 61.6 | . | . | . | / | .
CCOC(=O)C1CCN(c2ncnc3c2c(-c2ccccc2)cn3-c2ccccc2)CC1 | . | . | . | ? | . | 59.1
COc1cc(-c2c(-c3ccsc3)sc3ccccc23)cc(OC)c1OC | / | / | . | . | . | /
COc1ccc(CNC(=O)CN(Cc2ccccc2)C(=O)CCC(=O)Nc2nccs2)cc1 | . | . | . | . | . | .
Oc1c(Br)cc(Br)cc1CNc1cnc2ccccc2c1 | 61.3 | . | . | . | . | .
CC(Sc1nc2cc([N+](=O)[O-])ccc2n1-c1cccc(C(F)(F)F)c1)C(=O)NC(N)=O (stereo unspecified) | 51 | . | . | . | . | .
Cc1ccccc1N1CCN(C2CCCN(C(=O)CCC3(C)CC3)C2)CC1 (stereo unspecified) | . | . | . | . | / | .
COc1ccc(OC)c(-c2cc(C3CCN(c4cc(Cl)nc(N)n4)CC3)[nH]n2)c1 | . | . | . | . | . | .
COc1ccc(-n2cc(-c3ccc(C)cc3)[n+]3c2SCC3)cc1 | . | 107.0 | . | . | 113.3 | 58.7
O=C(O)CCCNc1cc(N2CCN(C(=O)c3ccco3)CC2)c2noc3c2c1C(=O)c1ccccc1-3 | 52 | . | . | . | / | .
CC(=O)c1c(C)[nH]c(C(=O)OCC(=O)Nc2cc(C)on2)c1C | . | . | . | . | / | .
COc1cccc(-c2nnc(NC(=O)c3ccc(S(=O)(=O)N4CC(C)OC(C)C4)cc3)o2)c1 (stereo unspecified) | 93 | . | . | . | / | .
Cc1csc(NC(=O)c2ccc(COc3ccccc3)o2)n1 | . | . | . | 79.0 | . | .
CCN(CC)c1nc(-c2ccccc2)ncc1S(=O)(=O)c1ccc(C)cc1 | . | . | . | . | . | 58.3
CCc1cc2cc(C)cc(C)c2nc1SCC(=O)N1CCN(C(=O)c2ccco2)CC1 | / | / | . | 116 | . | /
O=C(c1cccc(S(=O)(=O)NCc2ccccc2)c1)N1CCN(c2ccccc2)CC1 | / | / | . | . | . | /
NC(=O)C1CCN(C(=O)NC2CC(=O)N(c3ccc4c(c3)OCCO4)C2)CC1 (stereo unspecified) | . | . | . | . | . | .
CC(C)NS(=O)(=O)c1ccc(NC(=O)C(C)OC(=O)CCC(=O)c2cccs2)cc1 (stereo unspecified) | / | / | . | . | . | /
CC(=O)Nc1ccc(Oc2ccc(S(=O)(=O)N3CCCC3)cn2)cc1 | / | / | . | . | . | /
CN1c2ccccc2N(C)C1(C)c1ccccc1 | . | 122.1 | / | . | 130.6 | 61.6
Cn1c(=O)c(C(=O)NNC(=O)c2cccc(Cl)c2)c(O)c2ccccc21 | 62 | . | . | . | . | .
Cc1ccccc1/C=N/Nc1ccnc2cc(Cl)ccc12 | . | . | / | 84 | 95 | 60
Cc1cccc(OCC(=O)Nc2cc(NC(=O)COc3cccc(C)c3C)cc(C(=O)O)c2)c1C | . | . | . | . | . | .
SMILES | SKKanGAS inh | Calb FLC | Mdm2 MdmX PPI | CSC inhib | Beta apoptosis | T cruzi repl
O=C(Nc1ccc(N2CCOCC2)cc1)c1cc(-c2ccncc2)nc2ccccc12 | . | . | . | . | . | .
Fc1cccc(Cc2noc(CN3CCN(C4CCc5ccccc5C4)CC3)n2)c1 (stereo unspecified) | . | . | . | . | . | .
CS(=O)(=O)c1nsc2nc(=O)c(/C=C3\C=Nc4ccccc43)c(N)n12 | . | . | . | . | . | .
Cn1nc(C(=O)Nc2ccc(S(=O)(=O)N3CCCCC3)cc2)c2ccccc2c1=O | . | . | . | . | . | .
CCN(CC)C(=S)SSC(=S)N(CC)CC | . | 100.3 | . | . | ? | .
CCOc1ccc(N(C)S(=O)(=O)c2ccc(C)c(C(=O)OCC(=O)c3c[nH]c4ccccc34)c2)cc1 | . | . | . | . | 75 | .
Cc1nnc(SCc2ccc(Cl)cc2)nc1/C=C/N(C)C | . | . | . | . | . | 61
O=C1CCc2cc(S(=O)(=O)Nc3ccccc3)ccc2N1 | / | / | . | . | . | /
O=C1CC(c2ccc(Cl)c([N+](=O)[O-])c2)c2ccc3ccccc3c2N1 (stereo unspecified) | . | . | . | . | . | .
COC(=O)C(C)NC(=S)N1CCN(c2c(F)cc3c(=O)c(C(=O)O)cn(C4CC4)c3c2OC)CC1C (stereo unspecified) | 95 | . | . | . | . | .
COc1ccc(CN2CCN(CCSc3ccc(C)cc3)CC2)c(OC)c1OC | . | . | . | . | 123.0 | .
Cc1[nH]cnc1C(=O)N/N=C/c1ccc([N+](=O)[O-])s1 | 103 | . | . | . | . | 57
O=C(CCC(=O)N1CCCC(Nc2ccccc2)C1)c1ccc(F)cc1 (stereo unspecified) | . | . | . | . | . | .
CC(=O)Nc1ccc(OCc2cccc3ccccc23)cc1 | . | . | . | . | . | .
O=[N+]([O-])c1nn(-c2ccc3c(c2)OCCO3)n(O)c1=NCCC1=CCCCC1 | . | . | . | ? | . | 94
C=CCOc1ccc(/C=C2\SC(=Nc3cccnc3)NC2=O)cc1 | . | . | . | . | . | .
O=C(O)CN1C(=O)/C(=C\c2cccc(OCc3ccc(Cl)cc3Cl)c2)SC1=S | . | . | . | . | . | .
